TAAR1 ag: human TAAR1 agonists, primary screen, Fluo-8 calcium fluorescence, CHO RD-HGA16 cells. Trace amine-associated receptor 1 (Homo sapiens), Q96RJ0. vehicle wells 0%, saturating PEA agonist 100%. activation, % at 3 µM. actives 0.99% (n = 360,000). AID 624467, 2012;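 active = activation above the mean activation of all test compounds in the run plus 3 SD, cut at about 38% in these data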
Target sequence (Q96RJ0 whole entry, looked up): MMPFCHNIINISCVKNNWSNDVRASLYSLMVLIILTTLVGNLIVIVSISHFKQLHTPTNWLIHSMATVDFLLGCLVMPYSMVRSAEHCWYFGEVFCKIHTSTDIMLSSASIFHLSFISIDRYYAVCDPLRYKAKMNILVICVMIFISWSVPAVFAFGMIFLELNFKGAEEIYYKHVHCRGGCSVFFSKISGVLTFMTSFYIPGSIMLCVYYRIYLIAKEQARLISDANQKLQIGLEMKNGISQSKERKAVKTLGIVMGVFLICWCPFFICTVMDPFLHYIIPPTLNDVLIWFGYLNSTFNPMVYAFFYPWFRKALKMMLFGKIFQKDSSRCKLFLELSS
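Assay system: CHO-derived RD-HGA16 cells with stable Gα16 and human TAAR1; timing: 17-24 h seeding, 75 min 37 °C dye, 30 min RT; read-out: % activation from peak over basal fluorescence ratio, DMSO-to-PEA scaled; measured by: kinetic Fluo-8 calcium fluorescence; benchmarks: low control DMSO, high control PEA (EC100); doses: 3 µM single concentration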
OX1R antag-1: OX1R (HCRTR1) antagonists, primary screen, fluorescence, CHO/OX1R cells, Fluo-8 calcium, orexin A. Fluo-8 calcium fluorescence. Orexin/Hypocretin receptor type 1 (Homo sapiens), O43613. inhibition, % at 5 µM. actives 0.43% (n = 330,000);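 active = inhibition above its plate's threshold, mean inhibition of all tested compounds on the plate plus 3 SD, cut at about 37% in these data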;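 note: 0% = orexin A challenge wells and 100% = SB-334867-A antagonist wells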
TAAR1 antagonist: human TAAR1 antagonists, primary screen, Fluo-8 calcium fluorescence, CHO RD-HGA16 cells | actives 1.5% (n = 360,000) | inhibition, % at 3 µM | antagonist | AID 624466, 2012;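 active = inhibition above a per-plate cutoff, the mean inhibition of test compounds on that plate plus 3 SD, cut at about 49% in these data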;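 note: 0% = DMSO plus EC80 beta-PEA response and 100% = DMSO alone without agonist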
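Test system – hTAAR1-expressing CHO RD-HGA16 cells, Gα16-coupled · Reagent – β-PEA at EC80 concentration, post-compound challenge · Compound dosing – 3 µM, single point · Timing – 140 s kinetic read after compound, 140 s after agonist · Detection – Fluo-8 intracellular calcium dye fluorescence, real-time kinetic reads · Control set – DMSO and EC80 PEA controls · Repeats – n of 1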
OX1R antag-2: antagonists of human orexin 1 receptor (OX1R); inhibition, % at 6.6 µM; OX1R-expressing cells, FRET antagonist read-out; actives 1.8% (n = 330,000); AID 485270, 2010; in the data active = inhibition mostly above about 38%, no sharp cut-off; inactive = mostly below about 40%;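 note: 0% = agonist challenge alone and 100% = reference antagonist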
CHO parental Ca: ATP-evoked calcium signal inhibitors, parental CHO, primary screen, counter-screen for OX1R antagonist project, cell-based, fluorescence, Fluo-8 calcium dye. parental CHO-K1, ATP-induced calcium, Fluo-8 fluorescence. inhibition, % at 5.6 µM. actives 0.63% (n = 330,000);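 active = inhibition above that plate's mean sample inhibition plus 3 SD, cut at about 26% in these data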;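 note: 0% = ATP-challenged DMSO wells and 100% = DMSO wells without ATP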
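Test system: parental CHO cells; detection: calcium-sensitive Fluo-8 fluorescence; evaluation: percent inhibition of calcium signal; also added: ATP as calcium-mobilizing challenge; repeats: one well per compound; control set: ATP-challenged DMSO wells low, unchallenged DMSO wells high; compound: single nominal dose of 5.6 µM per compound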
GPR7 antag: GPR7 receptor antagonists, primary screen, cell-based, fluorescence, single concentration; Neuropeptides B/W receptor type 1 (Homo sapiens), P48145; GPR7-expressing cells, fluorescence antagonist assay; inhibition, % at 4.4 µM; actives 1.1% (n = 290,000); AID 1861, 2009; in the data active = inhibition above about 16%, passing the limit was not always enough;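 note: cells stimulated with the agonist NPW; 0% = agonist with vehicle and 100% = vehicle without agonist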
Target sequence (P48145 whole entry, looked up): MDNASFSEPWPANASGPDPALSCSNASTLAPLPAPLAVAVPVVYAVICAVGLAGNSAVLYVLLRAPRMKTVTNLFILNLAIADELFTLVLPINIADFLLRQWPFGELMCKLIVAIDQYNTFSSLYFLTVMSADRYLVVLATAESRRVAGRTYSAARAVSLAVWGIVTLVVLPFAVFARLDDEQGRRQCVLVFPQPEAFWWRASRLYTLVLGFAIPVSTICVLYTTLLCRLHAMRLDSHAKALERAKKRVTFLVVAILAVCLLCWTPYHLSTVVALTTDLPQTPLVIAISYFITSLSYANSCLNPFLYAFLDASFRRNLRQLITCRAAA
Starred values were filed as active, the others as inactive; . = not tested or not shown; ! = not active in a repeat. Most compounds without a hit are left out; they make up all but 4.6% or so of the library.

SMILES	TAAR1 ag	OX1R antag-1	TAAR1 antagonist	OX1R antag-2	CHO parental Ca	GPR7 antag
O=C(c1[nH]c(C(F)(F)F)nc1-c1ccccc1)N1CCN(c2ncc(C(F)(F)F)cc2Cl)CC1	49*	.	49*	.	.	.
O=C(NCCCn1ccnc1)/C(=C/c1ccccc1)NC(=O)c1ccccc1	1	-2	-7	15	12	4
Cc1cc(CSc2ccccc2)ccc1NC(=O)c1cccc([N+](=O)[O-])c1	6	-3	49*	27	-2	-10
Nc1ncccc1OCc1ccc(Br)cc1	3	-20	-2	35	-6	-4
O=[N+]([O-])c1cc(/C=N\O)ccc1Oc1ccc(F)cc1	-3	-2	19	14	-2	16*
C=CCOc1ccc(Cl)cc1CNC1CCCC1	0	-23	-2	22	-16	16
O=C1N[C@@H](Cc2ccccc2)COC(=O)[C@H](Cc2ccc(F)cc2)C/C=C\C[C@H]1CC(=O)N(CCO)Cc1ccccc1	7	8	33	2	-30	.
COC(=O)C1=C(C(=O)OC)[C@@H]2N(C)c3ccccc3[C@@]23C[C@@H](C(=O)OC)N=C3N1	0	-19	-1	26	-16	.
O=C(N/N=C/c1ccc([N+](=O)[O-])o1)C(=O)Nc1ccc(C(=O)O)cc1	-2	-7	-12	60	-3	-4
CC(C)C(=O)Nc1ccc(C(=O)Nc2nnc(C(C)C)s2)cc1	9	-17	-3	9	-25	-5
Cc1n[nH]c(C)c1CCCCOc1ccccc1[N+](=O)[O-]	0	-11	4	59*	48*	8
COc1cccc(-c2cnc3c(NC=O)cc(-c4cccc(NC(C)=O)c4)cn23)c1	9	.	55*	.	.	.
COc1cc(-c2nc3ccc(C)cn3c2NCc2ccccc2)ccc1-c1cccc(Cl)c1	4	-6	22	16	-8	.
COc1nc(Cl)cn(-c2ccc(C)cc2)c1=O	-3	-7	4	19	-2	1
C=CCn1c(Cc2ccccc2)nc2c(cnn2-c2ccccc2)c1=O	1	6	23	13	39*	-2
CCc1ccc(/C=C/C(=O)C2C(=O)c3ccccc3C2=O)cc1	21	8	14	22	35*	4
OCC[C@@H]1C[C@H](O)[C@@H](O)[C@]2(OCc3cc(C(F)(F)F)ccc32)O1	1	.	-2	.	.	.
Cc1cc(C)c(NC(=O)CSc2nnc(-c3ccco3)n2N)c(C)c1	9	-25	-9	14	-3	-5
Cc1ccc(NC(=S)NCCN(C2CCCCC2)C2CCCC2)cc1	10	-34	-15	6	-19	31*
O=[N+]([O-])c1ccc(S(=O)(=O)N(CC(O)CN2CCCCC2)c2ccccc2)cc1 (stereo unspecified)	3	-2	4	48*	-15	5
Cn1ncc2c(N3CCC(Cc4ccccc4)CC3)ncnc21	3	-6	18	58*	15	-11
Cc1nn(Cc2ccccc2)c(C)c1NC(=O)c1ccc([N+](=O)[O-])cc1[N+](=O)[O-]	3	-13	7	45*	-3	3
Cc1ccc(C(=O)Nc2ccccc2C(=O)NC(Cc2c[nH]c3ccccc23)C(=O)O)cc1 (stereo unspecified)	3	-20	-12	50*	-20	-2
COc1ccc(OCCOC(=O)c2[nH]c(C)c(C(C)=O)c2C)cc1	6	-2	8	38	45*	4
O=C(O)CCc1ccc(-c2cccs2)n1NC(=O)c1cccs1	1	-23	8	21	-5	-8
SMILES	TAAR1 ag	OX1R antag-1	TAAR1 antagonist	OX1R antag-2	CHO parental Ca	GPR7 antag
CCc1ccccc1N(C)S(=O)(=O)c1ccc2[nH]cc(C(=O)N3CCc4ccccc43)c(=O)c2c1	9	-14	57*	3	-11	-6
CCOC(=O)c1oc2ccccc2c1NC(=O)c1cccc(OC)c1OC	4	-32	49*	25	3	-16
NNc1nc2c(Cl)ccc(Cl)c2s1	39*	4	6	18	0	-2
O=C(COC(=O)c1n[nH]c2ccccc12)Nc1ccc(S(=O)(=O)N2CCCC2)cc1	26	29	45	35	18	17*
COC(=O)c1ccc(NC(=O)CSc2ccccc2)cc1	2	54*	-14	9	54*	-2
COc1ccc(C2c3[nH]c4ccccc4c3CCN2Cc2cccn2-c2ncccn2)cc1C (stereo unspecified)	1	-22	1	26	-33	30*
Cc1ccccc1NS(=O)(=O)c1ccc(NC(=O)CSCc2ccc(Br)cc2)cc1	25	15	28	23	31*	18
O=C(COC(=O)c1cccs1)Nc1nnc(-c2ccccc2)o1	1	-19	-4	32	-2	.
CC(NC(=O)Nc1cccc(Cl)c1)C(c1cccs1)N1CCCC1 (stereo unspecified)	28	-17	-13	3	-18	-3
CCOc1ccccc1N(CC(=O)NCCc1ccc(OC)c(OC)c1)S(=O)(=O)c1ccccc1	6	6	-29	76*	-16	-8
O=C(Nc1cccc(Cl)c1)NN(c1ccccc1)C1CCS(=O)(=O)C1 (stereo unspecified)	7	.	18	.	.	.
Cn1c(CSCc2ccc(Cl)c(Cl)c2)nnc1SCC(=O)Nc1nccs1	40*	1	62*	33	-7	10
c1ccc(CN(Cc2ccccc2)c2nn[nH]n2)cc1	1	-2	-13	12	-13	0
O=C(COC(=O)C1CCCN1C(=O)c1cccs1)c1ccccc1 (stereo unspecified)	-2	-24	-4	17	-5	16
CCOC(=O)CC(NC(=O)Cn1nnc(-c2ccccc2Cl)n1)c1ccc(OC)cc1 (stereo unspecified)	46*	-10	-3	10	-18	20*
Cn1c(=O)c2c(nc(NCc3ccco3)n2C/C=C/c2ccccc2)n(C)c1=O	21	47*	35	66	39*	.
Cc1cc(C)nc(-n2nc(C)cc2NC(=O)CN2CCc3ccccc3C2)n1	43*	-28	0	12	-30	-3
O=C(Nn1cnnc1)c1ccc([N+](=O)[O-])cc1Cl	2	-14	-27	16	-9	.
CCCCCCCC[n+]1cccc2c3ccccc3ccc21	1	36	1	20	63*	67*

Screening data deposited in PubChem by The Scripps Research Institute Molecular Screening Center.
